Shown are actives, neighbours in structure and some others; about 2.2% of the full set was active somewhere.
M18AAP inhibitor = PfM18AAP inhibitors, malaria aminopeptidase, primary screen, biochemical, QFRET, recombinant enzyme. M18 aspartyl aminopeptidase (Plasmodium falciparum 3D7). H-Glu-NHMec fluorogenic cleavage. inhibition, % at 7.35 µM. actives 1.2% (n = 290,000). AID 1822, 2009;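 active = inhibition above the campaign mean inhibition over all tested compounds plus 3 SD, cut at about 28% in these data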
PfGluPho inh = PfG6PD enzyme inhibitors, primary screen, biochemical, fluorescence intensity, uHTS. glucose-6-phosphate dehydrogenase-6-phosphogluconolactonase (Plasmodium falciparum 3D7). PfGluPho enzyme, NADPH resazurin-diaphorase fluorescence. inhibition, % at 20 µM. actives 0.78% (n = 350,000);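 active = inhibition reaching at least a set limit at 20 µM in the primary screen, cut at about 59% in these data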
Neddyl block = inhibitors of cullin neddylation, primary screen, biochemical, TR-FRET, uHTS, NAE and Ubc12. inhibition, % at 25 µM. actives 0.58% (n = 360,000); in the data active = inhibition above about 36%
HKDC1 inh = HKDC1 hexokinase inhibitors, primary screen, biochemical, fluorescence, uHTS | Q2TB90 | recombinant HKDC1, G6PDH/diaphorase resazurin coupled fluorescence | inhibition, % at 20 µM | actives 0.16% (n = 340,000) | AID 493160, 2011;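 active = inhibition above about 35% when tested at 20 µM, limit read from the data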
Target sequence (Q2TB90 whole entry, looked up): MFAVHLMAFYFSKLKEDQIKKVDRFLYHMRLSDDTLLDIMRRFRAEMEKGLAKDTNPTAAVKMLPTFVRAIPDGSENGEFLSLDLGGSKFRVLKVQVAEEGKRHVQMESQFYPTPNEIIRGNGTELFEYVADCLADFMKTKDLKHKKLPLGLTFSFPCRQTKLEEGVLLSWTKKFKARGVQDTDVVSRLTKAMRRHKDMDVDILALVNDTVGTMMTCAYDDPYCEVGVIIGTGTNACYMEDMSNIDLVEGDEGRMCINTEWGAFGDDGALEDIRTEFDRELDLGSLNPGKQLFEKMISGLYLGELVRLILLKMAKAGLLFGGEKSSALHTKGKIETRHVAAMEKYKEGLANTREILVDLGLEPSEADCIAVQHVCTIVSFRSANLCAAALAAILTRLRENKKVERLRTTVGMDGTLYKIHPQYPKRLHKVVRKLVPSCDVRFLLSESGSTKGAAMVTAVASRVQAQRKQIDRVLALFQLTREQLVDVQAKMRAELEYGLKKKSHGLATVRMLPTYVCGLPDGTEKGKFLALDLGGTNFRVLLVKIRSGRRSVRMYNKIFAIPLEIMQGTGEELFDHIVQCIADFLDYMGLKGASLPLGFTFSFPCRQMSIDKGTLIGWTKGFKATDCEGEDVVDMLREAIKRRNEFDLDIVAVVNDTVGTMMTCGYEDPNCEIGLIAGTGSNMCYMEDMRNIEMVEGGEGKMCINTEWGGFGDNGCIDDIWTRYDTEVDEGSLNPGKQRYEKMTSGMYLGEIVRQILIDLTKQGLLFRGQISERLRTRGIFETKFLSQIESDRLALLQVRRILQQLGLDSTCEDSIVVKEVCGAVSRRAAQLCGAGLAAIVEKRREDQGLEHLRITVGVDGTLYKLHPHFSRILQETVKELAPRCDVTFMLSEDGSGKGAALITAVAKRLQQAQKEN
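Assay system – recombinant HKDC1 (HK5) hexokinase enzyme, produced in-house · Input – HKDC1 at 5 µg/mL · Reagent – glucose plus 1 mM ATP as hexokinase substrates · Timing – 90 min reaction incubation at room temperature, dark · Measured by – G6PDH/diaphorase-coupled fluorescence, 1 mM NADP, 100 µM resazurin, 525/613 nm · Benchmarks – DMSO-enzyme wells negative, buffer-substituted wells positive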
HKDC1 act conf = HKDC1 hexokinase activators, confirmation, biochemical, single concentration; recombinant HKDC1, G6PDH/diaphorase resazurin fluorescence; stronger effect = lower value; inhibition, % at 20 µM; actives 14% (n = 740); shares compounds with HKDC1 inh; AID 504708, 2011;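 active = inhibition at or below a set negative limit, negative inhibition meaning the enzyme was activated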
Of the large screens only hits and unclear results are named; the others gave an inactive call (follow-up assays come after a bar, where shown).

O=C(CSc1nn(-c2ccccc2)c(=S)s1)NC1CCS(=O)(=O)C1 (stereo not given)	none
Fc1ccc(N2C(=S)SC(=Nc3ccccc3)C2=Nc2ccccc2)cc1	none (no result: M18AAP inhibitor) | HKDC1 act conf inactive
CC(C)Nc1nnc(SCC(=O)Nc2ccc3c(c2)C(=O)c2ccccc2C3=O)s1	HKDC1 inh 43.1 | HKDC1 act conf inactive
CCc1ccc(S(=O)(=O)NCCc2cn3ccccc3n2)s1	HKDC1 inh 39.4 | HKDC1 act conf inactive
CC(C)OC(=O)c1ccc(NC(=O)c2cccc(-n3cnnn3)c2)cc1	none (no result: M18AAP inhibitor)
COc1ccccc1Nc1ccc2c(O)cc(S(=O)(=O)O)cc2c1	Neddyl block 46.3, HKDC1 inh 38.0 (no result: M18AAP inhibitor) | HKDC1 act conf inactive
COc1ccc(S(=O)(=O)N2CCOC23CCN(S(=O)(=O)c2cc(F)ccc2F)CC3)cc1	none (no result: M18AAP inhibitor)
COc1cc(NS(=O)(=O)c2ccc(NC(=O)c3ccc(F)cc3)cc2)ncn1	none | HKDC1 act conf inactive
Cc1nnc(SC(=O)N2c3ccccc3Sc3ccccc32)s1	none | HKDC1 act conf inactive
COc1cc(C2C(C#N)=C(N)N(N(C)C)C3=C2C(=O)CC(C)(C)C3)cc(OC)c1OC (stereo not given)	none
N#CC(C#N)=C1SC(=Nc2ccccc2)C(=Nc2ccccc2)N1c1ccccc1	none (no result: M18AAP inhibitor) | HKDC1 act conf inactive
O=C1CSC(c2cn(-c3ccccc3)nc2-c2ccccc2)N1Cc1ccco1 (stereo not given)	none
Cc1cc(C)cc(N2C(=O)c3nccnc3C2=O)c1	none
CCn1c(SCC(=O)Nc2ccc3c(c2)c2ccccc2n3CC)nnc1-c1cnccn1	none
COc1ccc2cc(/C=N/NC(=O)c3c(Cl)cnn3C)c(Cl)nc2c1	none | HKDC1 act conf inactive
Cc1ccc2c(c1C)-c1c(ccc(C)c1C)C(=O)C2=O	HKDC1 inh 38.0 (no result: M18AAP inhibitor) | HKDC1 act conf inactive
COc1ccc(S(=O)(=O)Cc2ccc(C(=O)NCc3ccccc3OC)o2)cc1	none
CSc1nc(N(C)CCO)c2sc3nc(-c4ccco4)c4c(c3c2n1)CCC4	HKDC1 inh 47.0 | HKDC1 act conf inactive
O=C(O)c1ccc(NC2=C/C(=N/S(=O)(=O)c3ccccc3)c3ccccc3C2=O)cc1	PfGluPho inh 106.9, HKDC1 inh 71.9 | HKDC1 act conf inactive
COc1ccc(CNCCS(=O)(=O)NN2CCOCC2)cc1	none (no result: M18AAP inhibitor)
CCN1CCN(c2cc3c(nn2)Oc2ccccc2N3C)CC1	none (not shown: Neddyl block) | HKDC1 act conf inactive
COc1ccc2c(c1)C(=NNC(=O)c1ccccn1)c1cc(OC)ccc1-2	HKDC1 inh 42.4 | HKDC1 act conf inactive
O=C(CCCCC(=O)Sc1ccccc1)Sc1ccccc1	HKDC1 inh 38.7 (no result: M18AAP inhibitor) | HKDC1 act conf inactive
O=C(CSc1ccc(Cl)cc1)Nc1ncccn1	none
CC(C)C(C(=O)O)N1C(=O)/C(=C/C=C/c2ccco2)SC1=S (stereo not given)	HKDC1 inh 50.5 | HKDC1 act conf inactive
Cc1cc(C2=NNC(=Nc3ccc(S(=O)(=O)N4CCOCC4)cc3)SC2)c(C)n1C	none | HKDC1 act conf -46.6
NC(=O)C1CCN(C(=O)c2ccc3ncsc3c2)CC1	none (no result: M18AAP inhibitor, HKDC1 inh)
COc1cccc(/C=N/NC(=O)c2c(C)nc3ccc(Cl)cn23)c1O	none
CC12CCC(C(=O)N/N=C/c3ccc(O)cc3O)(OC1=O)C2(C)C (stereo not given)	none | HKDC1 act conf -34.9
CC(=O)C1=C(c2ccccc2)N(C(C)=O)n2c(C)nnc2S1	none | HKDC1 act conf -125.2
O=C(O)c1cccc(Nc2ccncc2[N+](=O)[O-])c1	none
CC1CCOC(c2coc3ccccc3c2=O)O1 (stereo not given)	none
CN(C)S(=O)(=O)c1cccc(C(=O)N2CCc3ccccc32)c1	none
CCNc1ccc(Br)cc(C(=O)/C=C/c2c(Cl)cccc2Cl)c1=O	HKDC1 inh 37.3 | HKDC1 act conf inactive
CNC(=S)N/N=C/c1c(Cl)cccc1Cl	none
CCn1c2ccccc2c2nnc(SCc3ccc(C(=O)OC)o3)nc21	none | HKDC1 act conf inactive
COc1cccc(Nc2nc(-c3cccc(N4C(=O)c5ccccc5C4=O)c3)cs2)c1	none
CCc1nn2c(=O)cc(COc3ccc(/C=C4\C(=N)N5N=C(C)SC5=NC4=O)cc3)nc2s1	HKDC1 inh 58.2 | HKDC1 act conf inactive
O=S(=O)(O)c1cc(O)c2ccc(Nc3ccccc3)cc2c1	Neddyl block 53.8, HKDC1 inh 49.9 (no result: M18AAP inhibitor) | HKDC1 act conf inactive
O=C(CSc1n[nH]c(-c2cccnc2)n1)Nc1ccc([N+](=O)[O-])cc1Br	HKDC1 inh 45.6 | HKDC1 act conf inactive

High-throughput results deposited in PubChem by several laboratories.
